In series [1] the target is T1, Bovine Pancreatic Chymotrypsin (Bos taurus, UniProt P00766). The settings on record: read-out: reported IC50 against bovine chymotrypsin; cited from earlier work.
In series [2] the target is Porcine Pancreatic Elastase (Sus scrofa, UniProt P00772). Kind of series: Porcine pancreatic elastase inhibition assay. The series is classed as biochemical.
Series [3] concerns the target T2, Human neutrophil elastase (HNE) (Homo sapiens, UniProt P08246).
T2 sequence (P08246 30-267): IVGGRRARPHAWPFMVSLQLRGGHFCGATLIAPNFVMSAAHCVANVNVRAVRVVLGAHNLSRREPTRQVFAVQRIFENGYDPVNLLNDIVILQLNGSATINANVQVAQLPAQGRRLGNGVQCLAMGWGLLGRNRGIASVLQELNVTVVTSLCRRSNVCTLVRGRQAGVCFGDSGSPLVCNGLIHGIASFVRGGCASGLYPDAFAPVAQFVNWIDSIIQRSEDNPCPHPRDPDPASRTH
Description: In vitro cleavage of CD40-IgG chimera. The settings on record: qualitative gel assessment; for complete inhibition of CD40ch cleavage up to (concentration): tested 0.001–100 μM, 2 h pre-incubation with HNE. The series is classed as biochemical. The gist of the method:
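Human neutrophil elastase (100 μg/mL stock in 0.1 M Tris-NaCl, pH 7.5) was pre-incubated 2 h at 4 °C with test compound (0.001–100 μM) or DMSO. CD40-IgG chimera (human CD40 residues 21–193 fused to human IgG1 fragment) was then added at an elastase:CD40 molar ratio of 1:10 and incubated 1.5 h at 37 °C. Reactions were stopped by freezing and fragments run on reducing SDS-PAGE (2% mercaptoethanol). Gels were silver-stained and bands judged qualitatively; controls were elastase only and CD40 only.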

Series [4] relates to CD40 cleavage by HNE in MDA-MB-231 cells. Kind of series: Cleavage of CD40 by HNE in MDA-MB-231 cells, Western blot. It counts as cell-based, human. The settings on record: 100 nM HNE, 24 h. Put shortly: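 MDA-MB-231 cells seeded at 150,000/well; after 24 h, medium was replaced with medium containing 100 nM recombinant human neutrophil elastase plus test compound in DMSO or solvent. Lysates were taken after 24 h incubation and protein measured by BCA. 17 μg protein was run on SDS-PAGE, blotted to PVDF and probed with anti-CD40 antibody detecting the N-terminal fragment, with chemiluminescent detection.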
On the technique in general: A western blot detects proteins with antibodies after separation by electrophoresis.

For series [5], the system named is MDA-MB-231 cells. Description: Transwell migration assay. It counts as cell-based, human. The conditions noted are these: 48 h; for effect on migration of MDA-MB-231 cells: 100 nM HNE. The gist of the method: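 Transwell inserts with 8 μm pore PET membranes. 5000 MDA-MB-231 cells in DMEM/10% FBS were seeded in the insert with test compound in DMSO or solvent, with or without 100 nM recombinant HNE; the lower chamber held complete medium with the same additions. Plates were incubated 48 h at 37 °C, 5% CO₂, and non-migrated cells were swabbed off. Migrated cells were crystal violet-stained and counted microscopically, in triplicate. Comparisons to solvent control used a two-tailed unpaired t test.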

The target in series [6] is T3, Human Neutrophil Elastase (Homo sapiens, UniProt P08246).
T3 sequence (P08246 30-267): T2 sequence (P08246 30-267)
Kind of series: Human neutrophil elastase inhibition assay. It counts as biochemical. The conditions noted are these: for fold less potent than 1, HNE: ratio of IC50 values.

The target of series [7] is T1, Bovine Pancreatic Chymotrypsin. Description: Chymotrypsin inhibition assay. It counts as biochemical. Put shortly: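 Bovine pancreatic α-chymotrypsin in 50 mM Tris-HCl, 100 mM NaCl, 1 mM CaCl₂, pH 7.8. Test compound in DMSO (top 100 μM final, half-log dilutions) was pre-incubated with enzyme for 30 min at room temperature. Substrate was N-succinyl-Gly-Gly-Phe-p-nitroanilide (1.5 mM solution). A405 was read every 30 s for 30 min, with a PMSF positive control. Percent activity came from initial slopes relative to solvent control.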

For series [8], the system named is ICAM-1 gene expression in MDA-MB-231 cells. Description: ICAM-1 gene expression by RT-qPCR. It counts as cell-based, human. The settings on record: 12 h. The gist of the method: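 MDA-MB-231 cells seeded at 500,000/well, grown 24 h, then serum-starved 24 h in DMEM. Medium was replaced with serum-free DMEM containing test compound or solvent, with 100 nM HNE where applied, for 12 h. RNA was isolated, reverse-transcribed with oligo(dT), and ICAM-1 transcripts were quantified by TaqMan qPCR.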

Series [9] relates to MDA-MB-231 cells. Kind of series: HNE-induced morphological changes. The series is classed as cell-based, human.
For series [10], the system named is sICAM-1 (ICAM-1 shedding) in MDA-MB-231 cells. Description: sICAM-1 levels by ICAM-1 AlphaLisa. The settings on record: 12 h; for reduction in the levels of sICAM-1: co-treatment with 100 nM HNE. It counts as cell-based, human. The gist of the method:
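MDA-MB-231 cells were grown overnight, starved 24 h, then placed in serum-free DMEM containing test compound or solvent, with 100 nM HNE where applied. After 12 h, culture medium was collected and soluble ICAM-1 quantified by AlphaLisa.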
Background: In Alpha technology, singlet oxygen from a donor bead excites a nearby acceptor bead.

Series [11] concerns the target purified 20S human proteasome (Homo sapiens, UniProt P28074). Kind of series: Proteasome activity assay. The series is classed as biochemical. The settings on record: 50 μM, compared to positive control epoxomicin. Put shortly: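 Purified human 20S proteasome (0.1 μg/well final) was pre-incubated 10 min at room temperature with test compound (50 μM final). Suc-LLVY-AMC substrate (75 μM final) was then added to measure chymotrypsin-like activity, using a commercial kit per the manufacturer's protocol.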

Series [12] has as its system MDA-MB-231 cells. Description: Cell viability assay. It counts as cell-based, human. The settings on record: 48 h, MTT. The gist of the method:
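MDA-MB-231 cells seeded at 12,000 cells/well and grown 24 h, then exposed to test compound, HNE or DMSO solvent control. After 48 h, viability was read by MTT per the kit instructions.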

Setting [13] is: read-out: IC50 Human Neutrophil Elastase, mean ± SD, n=3, 15 min pre-incubation.

Like-named read-outs stand apart in the source and are kept apart here.

The text below walks through data of paper PMC6366850 (Chembiochem : a European journal of chemical biology, 2018).

Chain of Porcine Pancreatic Elastase (P00772 27-266): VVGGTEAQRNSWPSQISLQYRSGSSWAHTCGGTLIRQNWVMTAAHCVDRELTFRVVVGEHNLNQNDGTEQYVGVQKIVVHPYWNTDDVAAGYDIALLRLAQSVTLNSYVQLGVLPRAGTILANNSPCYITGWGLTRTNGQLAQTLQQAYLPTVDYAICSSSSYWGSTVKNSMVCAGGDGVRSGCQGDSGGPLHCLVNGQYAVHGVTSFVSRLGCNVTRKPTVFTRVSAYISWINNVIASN

For `CC(=O)N1CCC[C@H]1C(=O)N[C@H](C(=O)N[C@@H]1C(=O)N[C@@H](CC(C)C)C(=O)N[C@H]2CC[C@@H](O)N(C2=O)[C@@H](Cc2ccccc2)C(=O)N(C)[C@@H](Cc2ccc(O)cc2)C(=O)N[C@@H](C(C)C)C(=O)O[C@@H]1C)[C@@H](C)O` [kempopeptin A], the IC50 – broadly, the midpoint of a concentration-inhibition curve – in series [1] was 300 nM.

With `CC(C)(C)C(=O)Oc1ccc(S(=O)(=O)Nc2ccccc2C(=O)NCC(=O)O)cc1` [Sivelestat, reference compound], in [2], it took 3550 ± 140 nM to reach half-maximal inhibition (IC50).

With `C/C=C(\NC(=O)[C@H](C)NC(=O)CCC)C(=O)N[C@@H]1C(=O)N[C@@H](CC(C)C)C(=O)N[C@H]2CC[C@@H](O)N(C2=O)[C@@H](Cc2ccccc2)C(=O)N(C)[C@@H](Cc2ccc(O)cc2)C(=O)N[C@@H](C(C)C)C(=O)O[C@@H]1C` [Loggerpeptin C (3), loggerpeptin C], the “fold less potent than 1 and 2, porcine pancreatic elastase” value in [2] (ratio of IC50 values) was 2 fold. Besides, the “complete inhibition of CD40ch cleavage up to (concentration)” value in series [3] was 10 µM. In addition, the “inhibition of HNE processing of CD40 in cells” value is listed as “lacked significant activity” in series [4] (10 μM) and “marginal activity” in series [4] (50 μM). Besides, the “effect on migration of MDA-MB-231 cells” value in series [5] (different concentrations) was “no effect on migration”. Further, the “fold less potent than 1, HNE” value in [6] is on record as 2 fold. For the same compound, the concentration for half-maximal inhibition (IC50) in series [6] (setting [13]) came out at 620 ± 380 nM.

As to `CCCC(=O)N[C@@H](C)C(=O)N[C@@H](C(=O)N[C@@H]1C(=O)N[C@@H](CC(C)C)C(=O)N[C@H]2CC[C@@H](O)N(C2=O)[C@@H](Cc2ccccc2)C(=O)N(C)[C@@H](Cc2ccc(O)cc2)C(=O)N[C@@H](C(C)C)C(=O)O[C@H]1C)[C@@H](C)OC(=O)[C@H](C)NC(=O)CCC` [Loggerpeptin B (2), loggerpeptin B], in series [6], the “fold less potent than 1, HNE” value is listed as 3 fold. Moreover, in [6] (setting [13]), the half-inhibitory concentration (IC50) is 890 ± 90 nM.

As for `C/C=C1\NC(=O)[C@@H](NC(=O)[C@@H](NC(=O)[C@H](C)NC(=O)CCC)[C@@H](C)O)[C@@H](C)OC(=O)[C@H](C(C)C)NC(=O)[C@H](Cc2ccc(O)cc2)N(C)C(=O)[C@H](Cc2ccccc2)N2C(=O)[C@H](CC[C@H]2O)NC1=O` [Molassamide (4), molassamide], the IC50 is 50 ± 10 nM in series [2], 240 ± 10 nM in series [7] and 110 ± 10 nM in series [6]. The “fold more potent than 3 in inhibiting CD40ch cleavage” value in series [3] is 10 fold. In [3], the “complete inhibition of CD40ch cleavage up to (concentration)” value turned out to be 1 µM. In series [8] (100 nM HNE), the “elastase-induced ICAM-1 expression levels” value is on record as “dose-dependent decrease”. Further, in series [8] (without HNE), the “ICAM-1 expression levels in the absence of HNE” value is “no significant change”. Moreover, the “inhibition of HNE processing of CD40 in cells” value in series [4] (50 μM) is recorded as “virtually complete inhibition”. Moreover, in series [9] (co-treatment with 100 nM HNE, 3 h), the “HNE-induced cell rounding prevented up to (concentration)” value was found to be 10 µM. Moreover, in series [9] (without HNE, up to 50 μM), the “morphological changes upon treatment with compound only” value was “no morphological changes”. In addition, the “effect on migration of MDA-MB-231 cells” value in series [5] (10 μM) is reported as “inhibited the migration”. Besides, in [5] (without HNE), the “effect on migration of MDA-MB-231 cells in the absence of HNE” value was “did not exhibit any migration inhibitory activity”. In addition, the entries for the “reduction in the levels of sICAM-1” value in [10] (10 μM) and in series [10] (50 μM) were 35% and 65%, respectively. Also, the “effect on the levels of sICAM-1 in the absence of HNE” value in series [10] (without HNE) was “no effects”. Besides, the “inhibition of chymotrypsin-like activity of proteasomes” value in series [11] was “did not inhibit”. Besides, the “effect on viability of MDA-MB-231 cells” value in [12] is “no reduction in cell viability”.

Consider `CCCC(=O)N[C@@H](C)C(=O)N[C@H](C(=O)N[C@@H]1C(=O)N[C@@H](CC(C)C)C(=O)N[C@H]2CC[C@@H](O)N(C2=O)[C@@H](Cc2ccccc2)C(=O)N(C)[C@@H](Cc2ccc(O)cc2)C(=O)N[C@@H](C(C)C)C(=O)O[C@@H]1C)[C@H](C)O` [Loggerpeptin A (1), loggerpeptin A], for which, in series [6] (setting [13]), the IC50 was 290 ± 40 nM.
